Structures can show the parent of a compound that is named as a salt.
system: Adr-induced arrhythmias; assay: Adr-induced arrhythmia in rats, electrocardiography; assay type: in vivo, rat; conditions: prophylactic administration, rats with Adr-induced arrhythmia; Fig. 5
Method in brief: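 Rats (8 per group) got test compound intragastrically once daily for 14 days (5.19, 10.39 or 20.77 g/kg/d), metoprolol tartrate […], or saline 5 mL/kg/d. 30 min after the last dose, rats were anaesthetised i.p. with 0.6 % nembutal (30 mg/kg) and lead II ECG recorded at 50 mm/s. Adrenaline was given by tail vein as cumulative boluses (8, 16, 32, 64, 128) at 10-min intervals or until death. Read-outs were QRS duration and QTc = QT/√RR, as mean ± s.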

SMILES | QRS interval | QTc interval
COCCc1ccc(OCC(O)CNC(C)C)cc1 (centres unmarked) [Meto, metoprolol tartrate] | no significant effect | shortened

system: not given; assay: not given; assay type: in vivo; conditions: rat, plasma, po, 10.39 g/kg/day

AUC(0-inf) | AUC(0-t) | Cmax | MRT inf | MRT last | half-life | SMILES
7693 ± 68.4 ng·h/mL | 2010 ± 73.3 ng·h/mL | 800 ± 142 ng/mL | 2.48 ± 2.81 h | 2.64 ± 1.31 h | 287 ± 100 min | O=C(O)/C=C/c1ccccc1 [cinnamic acid]
615 ± 87.4 ng·h/mL | 603 ± 69.4 ng·h/mL | 145 ± 17 ng/mL | 4.76 ± 1.55 h | 4.19 ± 0.83 h | 424 ± 263 min | O=c1c(-c2ccc(O)cc2)coc2c([C@@H]3O[C@H](CO)[C@@H](O)[C@H](O)[C@H]3O)c(O)ccc12 [puerarin]
881 ± 47.2 ng·h/mL | 849 ± 54.3 ng·h/mL | 421 ± 97.7 ng/mL | 3.66 ± 0.54 h | 2.91 ± 0.54 h | 196 ± 67.8 min | COc1cc2c(cc1OC)[C@@H]1Cc3ccc(OC)c(OC)c3CN1CC2 [tetrahydropalmatine]
162 ± 12.8 ng·h/mL | 91.1 ± 52.9 ng·h/mL | 30.9 ± 28.6 ng/mL | 14.7 ± 7.88 h | 4.26 ± 0.61 h | 715 ± 300 min | COc1ccc2cc3[n+](cc2c1OC)CCc1cc2c(cc1-3)OCO2 [berberine]
3890 ± 60.4 ng·h/mL | 3860 ± 46.4 ng·h/mL | 1170 ± 39.8 ng/mL | 4.53 ± 0.33 h | 4.18 ± 0.19 h | 155 ± 14.4 min | C[n+]1cccc(C(=O)[O-])c1 [trigonelline]
747 ± 83.6 ng·h/mL | 708 ± 49.2 ng·h/mL | 142 ± 8.69 ng/mL | 10.7 ± 5.65 h | 6.75 ± 0.84 h | 428 ± 124 min | O=C1C[C@@H](c2ccc(O[C@@H]3O[C@H](CO)[C@@H](O)[C@H](O)[C@H]3O)cc2)Oc2cc(O)ccc21 [liquiritin]
9921 ± 87.6 ng·h/mL | 9892 ± 40.7 ng·h/mL | 2869 ± 22.6 ng/mL | 3.28 ± 0.19 h | 3.24 ± 0.11 h | 379 ± 53.4 min | COc1ccc(-c2cc(=O)c3c(OC)c(OC)c(OC)c(OC)c3o2)cc1OC [nobiletin]

From PMC11381611 (Heliyon, 2024)
